ChEMBL document CHEMBL4706575, “Nonpeptidic quinazolinone derivatives as dual nucleotide-binding oligomerization domain-like receptor 1/2 antagonists for adjuvant cancer chemotherapy” (Eur J Med Chem, 2020)
The source made the active and inactive calls. The rule behind the calls is not given here.

Assays:
[1] = biological target: T1, Nucleotide-binding oligomerization domain-containing protein 1 (Homo sapiens) (UniProt Q9Y239); experiment: Antagonist activity at NOD1 in human THP-1 cells assessed as inhibition of C12-iE-DAP-induced increase in p65 phosphorylation at 1 to 10 uM preincubated for 1 hr followed by C12-iE-DAP addition and measured after 30 mins by Western blot analysis; type: cell-based; settings: filed as antagonist, dose 1-10 µM, time 1.5 hrs
T1 sequence (whole entry): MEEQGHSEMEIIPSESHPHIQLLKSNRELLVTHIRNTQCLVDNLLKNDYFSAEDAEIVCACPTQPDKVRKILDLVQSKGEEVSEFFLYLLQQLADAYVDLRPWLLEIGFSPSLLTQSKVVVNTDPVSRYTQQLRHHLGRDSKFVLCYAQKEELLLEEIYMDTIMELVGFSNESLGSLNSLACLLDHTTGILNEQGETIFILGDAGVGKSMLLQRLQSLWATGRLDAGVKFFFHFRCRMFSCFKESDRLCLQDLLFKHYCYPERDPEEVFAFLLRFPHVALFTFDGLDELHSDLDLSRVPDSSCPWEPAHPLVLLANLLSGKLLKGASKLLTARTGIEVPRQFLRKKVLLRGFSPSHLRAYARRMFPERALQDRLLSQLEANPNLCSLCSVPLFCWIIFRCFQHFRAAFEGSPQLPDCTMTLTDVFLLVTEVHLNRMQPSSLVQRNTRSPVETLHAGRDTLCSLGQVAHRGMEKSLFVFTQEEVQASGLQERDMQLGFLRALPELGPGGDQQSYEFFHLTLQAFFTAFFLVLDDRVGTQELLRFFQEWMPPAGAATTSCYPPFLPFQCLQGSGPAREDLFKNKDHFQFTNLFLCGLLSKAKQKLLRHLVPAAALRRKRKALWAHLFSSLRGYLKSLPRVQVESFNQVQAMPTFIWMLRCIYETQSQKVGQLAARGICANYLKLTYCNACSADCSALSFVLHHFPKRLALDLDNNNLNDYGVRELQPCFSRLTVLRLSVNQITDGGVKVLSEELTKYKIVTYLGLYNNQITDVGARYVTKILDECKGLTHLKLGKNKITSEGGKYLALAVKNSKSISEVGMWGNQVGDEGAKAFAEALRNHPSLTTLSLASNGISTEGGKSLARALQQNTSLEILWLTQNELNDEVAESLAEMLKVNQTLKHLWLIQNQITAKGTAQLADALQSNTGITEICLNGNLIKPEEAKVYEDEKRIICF
How it was run: (§1)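 Serum-starved THP-1 cells pretreated with compound (1.0 or 10 µM) or without for 1 h. Then C12-iE-DAP 500 ng/mL (NOD1) or MDP (NOD2) for 30 min. Lysed in cold whole-cell buffer. Western blot for IκBα and for total and phospho RIP2, IKKα/β, p65, JNK, p38 and ERK1/2. β-actin as loading control.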

[2] = biological target: T2, Nucleotide-binding oligomerization domain-containing protein 2 (Homo sapiens, UniProt Q9HC29); experiment: Antagonist activity at NOD2 in human THP-1 cells assessed as inhibition of MDP-induced IL8 mRNA expression preincubated for 1 hr followed by MDP addition and measured after 90 mins by qRT-PCR analysis; type: cell-based; settings: filed as antagonist, dose 1-10 µM, time 150.0 min
How it was run: (§2)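 THP-1 cells in RPMI-1640 with 10% FBS, treated with compound (1.0 or 10 µM) or vehicle for 1 h. Then stimulated 90 min with C12-iE-DAP 500 ng/mL (NOD1) or MDP (NOD2). IL-6, TNF-α and IL-8 mRNA measured by qRT-PCR. Mean ± SD, n = 6, two-tailed t-test.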

[3] = biological target: T1, Nucleotide-binding oligomerization domain-containing protein 1 (Homo sapiens); experiment: Antagonist activity at NOD1 in human THP-1 cells assessed as inhibition of C12-iE-DAP-induced increase in p38 phosphorylation at 1 to 10 uM preincubated for 1 hr followed by C12-iE-DAP addition and measured after 30 mins by Western blot analysis; type: cell-based; settings: filed as antagonist, dose 1-10 µM, time 1.5 hrs; how it was run: as §1
[4] = biological target: T2, Nucleotide-binding oligomerization domain-containing protein 2; experiment: Antagonist activity at NOD2 in HEK-Blue hNOD2 cells assessed as inhibition of MDP-induced NFkappaB activation-mediated SEAP release preincubated for 3 hrs followed by MDP addition and measured after 20 hrs by spectrophotometric method; type: cell-based
How it was run: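 HEK-Blue hNOD2 cells preincubated 3 h with a range of concentrations, then MDP 100 ng/mL for 20 h. SEAP quantified. SRB assay run to exclude cytotoxicity. IC50 by nonlinear semi-logarithmic fit, mean ± SD, n = 3.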

[5] = biological target: T2, Nucleotide-binding oligomerization domain-containing protein 2; experiment: Antagonist activity at NOD2 in human THP-1 cells assessed as inhibition of MDP-induced increase in p38 phosphorylation preincubated for 1 hr followed by MDP addition and measured after 30 mins by Western blot analysis; type: cell-based; settings: filed as antagonist, dose 1-10 µM, time 1.5 hrs; how it was run: as §1
[6] = biological target: T2, Nucleotide-binding oligomerization domain-containing protein 2; experiment: Antagonist activity at NOD2 in human THP-1 cells assessed as inhibition of MDP-induced increase in RIP2 phosphorylation preincubated for 1 hr followed by MDP addition and measured after 30 mins by Western blot analysis; type: cell-based; settings: filed as antagonist, dose 1-10 µM, time 1.5 hrs; how it was run: as §1
[7] = biological target: T1, Nucleotide-binding oligomerization domain-containing protein 1 (Homo sapiens); experiment: Antagonist activity at NOD1 in human THP-1 cells assessed as inhibition of C12-iE-DAP-induced increase in JNK phosphorylation at 1 to 10 uM preincubated for 1 hr followed by C12-iE-DAP addition and measured after 30 mins by Western blot analysis; type: cell-based; settings: filed as antagonist, dose 1-10 µM, time 1.5 hrs; how it was run: as §1
[8] = biological target: T2, Nucleotide-binding oligomerization domain-containing protein 2; experiment: Antagonist activity at NOD2 in human THP-1 cells assessed as inhibition of MDP-induced TNFalpha mRNA expression preincubated for 1 hr followed by MDP addition and measured after 90 mins by qRT-PCR analysis; type: cell-based; settings: filed as antagonist, dose 1-10 µM, time 150.0 min; how it was run: as §2
[9] = biological target: T1, Nucleotide-binding oligomerization domain-containing protein 1 (Homo sapiens); experiment: Antagonist activity at NOD1 in human THP-1 cells assessed as inhibition of C12-iE-DAP-induced increase in RIP2 phosphorylation at 1 to 10 uM preincubated for 1 hr followed by C12-iE-DAP addition and measured after 30 mins by Western blot analysis; type: cell-based; settings: filed as antagonist, dose 1-10 µM, time 1.5 hrs; how it was run: as §1
[10] = biological target: T2, Nucleotide-binding oligomerization domain-containing protein 2; experiment: Antagonist activity at NOD2 in human THP-1 cells assessed as inhibition of MDP-induced IL6 mRNA expression preincubated for 1 hr followed by MDP addition and measured after 90 mins by qRT-PCR analysis; type: cell-based; settings: filed as antagonist, dose 1-10 µM, time 150.0 min; how it was run: as §2
[11] = biological target: T2, Nucleotide-binding oligomerization domain-containing protein 2; experiment: Antagonist activity at NOD2 in human THP-1 cells assessed as inhibition of MDP-induced increase in JNK phosphorylation preincubated for 1 hr followed by MDP addition and measured after 30 mins by Western blot analysis; type: cell-based; settings: filed as antagonist, dose 1-10 µM, time 1.5 hrs; how it was run: as §1
[12] = biological target: T1, Nucleotide-binding oligomerization domain-containing protein 1 (Homo sapiens); experiment: Antagonist activity at NOD1 in human THP-1 cells assessed as inhibition of C12-iE-DAP-induced increase in IKKalpha/beta phosphorylation at 1 to 10 uM preincubated for 1 hr followed by C12-iE-DAP addition and measured after 30 mins by Western blot analysis; type: cell-based; settings: filed as antagonist, dose 1-10 µM, time 1.5 hrs; how it was run: as §1
[13] = Toxicity in mouse B16-F10 cells implanted C57BL/6 mouse assessed as change in body weight at 50 mg/kg, iv administered every other day for 15 days; type: organism-based; settings: in vivo, 360 h, time 15 day
[14] = biological target: T3, Nucleotide-binding oligomerization domain-containing protein 1 (Homo sapiens, UniProt Q9Y239); experiment: (§3) Antagonist activity at NOD1 in HEK-Blue hNOD1 cells assessed as inhibition of C12-iE-DAP-induced NFkappaB activation-mediated SEAP release preincubated for 3 hrs followed by C12-iE-DAP addition and measured after 20 hrs by spectrophotometric method; type: cell-based
T3 sequence (Q9Y239 whole entry): T1 sequence (whole entry)

[15] = biological target: T1, Nucleotide-binding oligomerization domain-containing protein 1 (Homo sapiens); experiment: as §3; type: cell-based; settings: filed as antagonist, time 23.0 hrs

T2 sequence (Q9HC29 whole entry, the tested form may be a part): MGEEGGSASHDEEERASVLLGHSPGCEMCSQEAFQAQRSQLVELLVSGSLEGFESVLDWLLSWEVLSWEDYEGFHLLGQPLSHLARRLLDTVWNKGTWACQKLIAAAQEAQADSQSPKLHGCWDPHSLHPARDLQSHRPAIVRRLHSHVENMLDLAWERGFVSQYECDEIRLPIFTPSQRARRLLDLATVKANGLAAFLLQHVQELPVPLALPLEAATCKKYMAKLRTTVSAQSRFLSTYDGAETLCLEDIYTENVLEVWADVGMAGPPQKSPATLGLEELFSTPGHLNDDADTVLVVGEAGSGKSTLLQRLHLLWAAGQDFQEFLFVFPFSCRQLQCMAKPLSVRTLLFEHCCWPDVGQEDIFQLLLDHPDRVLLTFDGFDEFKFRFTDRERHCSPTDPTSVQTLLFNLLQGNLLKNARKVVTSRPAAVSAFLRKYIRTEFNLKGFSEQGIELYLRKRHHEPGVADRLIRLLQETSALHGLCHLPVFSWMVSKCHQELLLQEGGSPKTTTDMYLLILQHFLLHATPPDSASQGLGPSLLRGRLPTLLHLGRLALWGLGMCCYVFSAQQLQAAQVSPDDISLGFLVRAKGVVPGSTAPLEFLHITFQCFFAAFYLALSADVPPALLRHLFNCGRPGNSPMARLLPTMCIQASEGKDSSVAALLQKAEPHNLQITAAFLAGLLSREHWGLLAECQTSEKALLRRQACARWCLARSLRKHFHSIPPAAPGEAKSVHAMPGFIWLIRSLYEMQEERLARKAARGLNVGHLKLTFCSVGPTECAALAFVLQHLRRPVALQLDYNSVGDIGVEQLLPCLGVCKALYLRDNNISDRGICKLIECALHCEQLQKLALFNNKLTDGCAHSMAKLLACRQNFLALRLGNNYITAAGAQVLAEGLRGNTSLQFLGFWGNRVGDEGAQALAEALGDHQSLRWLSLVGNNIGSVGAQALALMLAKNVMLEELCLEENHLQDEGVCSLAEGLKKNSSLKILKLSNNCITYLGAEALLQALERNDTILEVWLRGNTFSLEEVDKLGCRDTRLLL

## O=C(NCCCOc1ccc(C(F)(F)F)cc1)c1cc2ncn(CC(=O)N3CCCC(F)(F)C3)c(=O)c2cc1-c1cccc(Cl)c1
[1]
  inhibition: Active
[2]
  inhibition: Dose-dependent effect
[3]
  inhibition: Active
[4]
  IC50: 770 nM
[4]; filed as antagonist, time 23.0 hrs
  inhibition: Dose-dependent effect
[5]
  inhibition: Dose-dependent effect
[6]
  inhibition: Dose-dependent effect
[7]
  inhibition: Active
[8]
  inhibition: Dose-dependent effect
[9]
  inhibition: Active
[10]
  inhibition: Dose-dependent effect
[11]
  inhibition: Dose-dependent effect
[12]
  inhibition: Active
[13]
  Activity: Non-Toxic
[14]
  IC50: 1130 nM
[15]
  inhibition: Dose-dependent effect
